Screening data: PubChem BioAssay, The Scripps Research Institute Molecular Screening Center
An excerpt weighted towards active compounds, which were near 2.6% of everything screened.
OX1R antag-1 – blocks the human orexin 1 receptor. O43613. CHO/OX1R cells, Fluo-8 calcium fluorescence, orexin A. inhibition, % at 5 µM. 0.43% of 330,000 active. AID 434989;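 active means inhibition above its plate's threshold, mean inhibition of all tested compounds on the plate plus 3 SD, cut at about 37% in these data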;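 further: 0% = orexin A challenge wells and 100% = SB-334867-A antagonist wells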
V1R ag counter – activates human V1a receptor in oxytocin agonist counter-screen | P37288 | 0.25% of 320,000 active | CHO-V1R cells, Fluo-8 calcium fluorescence, agonist mode; 0% DMSO, 100% 3 nM vasopressin | activation, % at 3 µM;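 active means activation above the mean activation of all tested compounds plus 3 SD, per screening run, cut at about 20% in these data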;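 further: signal is peak over basal fluorescence ratio across a 100 second FLIPR read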
Target sequence (P37288 whole entry, looked up): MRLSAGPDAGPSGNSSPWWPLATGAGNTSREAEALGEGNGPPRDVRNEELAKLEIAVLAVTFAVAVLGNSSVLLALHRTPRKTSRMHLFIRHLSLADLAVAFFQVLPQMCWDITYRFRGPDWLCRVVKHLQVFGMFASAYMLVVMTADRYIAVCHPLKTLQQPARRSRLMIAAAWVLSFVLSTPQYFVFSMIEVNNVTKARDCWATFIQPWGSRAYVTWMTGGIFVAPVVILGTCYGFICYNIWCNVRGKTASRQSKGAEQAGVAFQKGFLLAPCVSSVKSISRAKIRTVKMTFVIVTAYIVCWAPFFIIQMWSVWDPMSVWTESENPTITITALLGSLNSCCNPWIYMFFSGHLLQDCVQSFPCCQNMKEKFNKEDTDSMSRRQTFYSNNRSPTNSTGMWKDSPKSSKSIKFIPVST
OXTR potentiate – human OXTR potentiation. activation, % at 3 µM. 0.061% of 320,000 active. CHO-OTR cells, Fluo-8 calcium fluorescence, potentiator mode; 0% = oxytocin EC15, 100% = EC100. AID 2445;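 active means activation above that plate's cutoff, the mean activation of tested compounds plus 3 SD, cut at about 6.6% in these data, passing the limit was not always enough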;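 further: 100% uses oxytocin at 75 nM as the full agonist control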
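Material: human OTR in CHO cells. Compound: 3.0 µM, one dose. Timing: compound 6 min at room temperature before oxytocin, 100 s read. Evaluation: % activation of max/min ratio relative to oxytocin controls. Replication: single well per compound, singlicate. Signal: Fluo-8 calcium dye fluorescence.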
CHO parental Ca – counter-screen: ATP calcium response change in parental CHO cells; parental CHO-K1, ATP-induced calcium, Fluo-8 fluorescence; inhibition, % at 5.6 µM; 0.63% of 330,000 active;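 active means inhibition above that plate's mean sample inhibition plus 3 SD, cut at about 26% in these data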;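 further: 0% = ATP-challenged DMSO wells and 100% = DMSO wells without ATP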
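Material – parental CHO cells · Reagent – ATP stimulus · Compound – single nominal dose of 5.6 µM per compound · Detection – Fluo-8 fluorescence · Read-out basis – percent inhibition of calcium signal · Controls – ATP-challenged DMSO wells low, unchallenged DMSO wells high · Repeats – no replicates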
OXTR ag – agonists of human oxytocin receptor. 0.32% of 320,000 active. AID 2435. activation, % at 3 µM. CHO-OTR cells, Fluo-8 calcium fluorescence; normalized: DMSO 0%, oxytocin 100%. P30559;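 active means activation above the mean of all tested compounds plus 3 SD, cutoff set per screening run, cut at about 20% in these data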;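 further: peak over basal fluorescence ratio from a 100 s FLIPR kinetic read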
OX1R antag-2 – antagonists of human orexin 1 receptor (OX1R); O43613; inhibition, % at 6.6 µM; 1.8% of 330,000 active; OX1R-expressing cells, FRET antagonist read-out; in the data active means inhibition mostly above about 38%, no sharp cut-off; inactive means mostly below about 40%;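 further: 0% = agonist challenge alone and 100% = reference antagonist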
OX1R Ca confirm – confirmation of human orexin 1 receptor antagonists. shares compounds with OX1R antag-1. CHO/OX1R cells, orexin A calcium Fluo-8 fluorescence. inhibition, % at 5 µM. 38% of 1,100 active. AID 492963; in the data active means inhibition above about 29%;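 further: 0% = agonist challenge alone and 100% = reference antagonist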
CHO Ca triplic – signal in parental CHO cells, OX1R antagonist counter-screen | shares compounds with OX1R antag-1 | parental CHO-K1, ATP-induced calcium, Fluo-8 fluorescence | inhibition, % at 5.6 µM | 9.3% of 1,100 active | AID 492965;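 active means inhibition above a per-plate limit, the mean inhibition of that plate's test compounds plus 3 SD, cut at about 25% in these data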;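 further: 0% = ATP challenge with DMSO and 100% = DMSO without ATP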
* = called active by the depositor; . = no result shown.

SMILES | OX1R antag-1 | V1R ag counter | OXTR potentiate | CHO parental Ca | OXTR ag | OX1R antag-2 | OX1R Ca confirm | CHO Ca triplic
Cc1cc(SCC(=O)O)nc2ccccc12 | -9 | 1 | -2 | 3 | 1 | -3 | . | .
COc1ccc(N(CC(=O)Nc2cccc(N(C)S(C)(=O)=O)c2)S(=O)(=O)c2ccccc2)cc1Cl | 59* | 1 | -24 | -6 | 0 | 68 | 56* | -3
COc1ccc(OC)c(S(=O)(=O)N2CCN(c3ncccn3)CC2)c1 | -7 | 3 | -18 | -8 | 0 | 5 | . | .
Nc1c(Cl)ncnc1N/N=C/c1ccncc1 | 0 | 1 | -1 | -5 | 1 | 34 | . | .
CSCC[C@H](NC(=O)C1CCN(S(=O)(=O)c2ccc(C)cc2C)CC1)c1nc2ccccc2[nH]1 | 4 | 1 | -3 | -24 | 0 | 10 | . | .
CN(Cc1ccccc1)S(=O)(=O)c1ccc2c(c1)n(C)c(=O)c(=O)n2C | 32 | 0 | -4 | 4 | 0 | 19 | 1 | 20
C=CCC(COCc1ccccc1)NS(=O)(=O)c1ccccc1Br (stereo not given) | 34 | -1 | -12 | -11 | -2 | 49 | 8 | -7
Cc1cc(C(C)(C)C)oc1C(=O)N(CC(=O)NC1CCCC1)c1cccc(C(F)(F)F)c1 | 56* | 1 | -9 | -8 | 1 | 30 | 14 | -3
Cc1ccc(C)c(NS(=O)(=O)c2cc(C(=O)Nc3cccc(N(C)S(C)(=O)=O)c3)ccc2C)c1 | 65* | 6 | -7 | 16 | 1 | 34 | 36* | -8
COc1cccc(NC(=O)CN(c2ccccc2OC)S(=O)(=O)c2cccs2)c1 | 36 | 2 | -8 | -16 | -1 | 21 | 14 | -8
COc1ccc(NC(=O)CCSc2cc(C)c3ccccc3n2)cc1 | -14 | -2 | -5 | -27 | -3 | 21 | . | .
Cc1ccc(C)c(OCC(=O)N/N=C/c2c(C)nn(-c3ccccc3)c2Cl)c1 | 34 | 0 | -7 | -20 | -1 | 31 | 10 | -9
CC(C)N(Cc1nc(-c2ccccc2)no1)C(=O)C(C)(C)C | -28 | -1 | 2 | -16 | -1 | 34 | . | .
Cc1nc2c(-c3ccc(Cl)cc3)cnn2c2c1CCC2 | 40* | 0 | -5 | -9 | 0 | 45 | 34* | -18
CC1CCCN(S(=O)(=O)c2ccc(NC(=O)C3CC(=O)N(c4ccccc4)C3)cc2)C1 (stereo not given) | -8 | 3 | -12 | 6 | 3 | 6 | . | .
CCOc1ccc(S(=O)(=O)n2cnc3cc(C)c(C)cc32)cc1 | 60* | 6 | -8 | 1 | 9 | 22 | -1 | 59*
CCCCCn1c2c(c(=N)c3ccccc31)CCC2 | -10 | -1 | -9 | 5 | 0 | 11 | . | .
COc1cc(/C=C/c2nc3ccccc3c(=O)[nH]2)cc(OC)c1OC | -16 | 1 | -5 | -15 | 0 | 7 | . | .
CCc1ccc(NC(=O)[C@@H](NC(=O)[C@@H]2Cc3ccccc3CN2)C(C)CC)cc1 (stereo not given in full) | 77* | 2 | -5 | -9 | 0 | 0 | -12 | -14
COc1ccc(OC)c(NS(=O)(=O)c2ccc(Cl)nc2)c1 | -26 | 0 | -2 | -10 | 0 | 10 | . | .
OCCN(CC(O)Cn1ccc2ccccc21)CC(O)Cn1ccc2ccccc21 (stereo not given) | 39 | 13 | -23 | 19 | 7 | 11 | 15 | 5
COc1ccc(Cl)cc1NC(=O)c1[nH]nc(OC)c1[N+](=O)[O-] | 105* | -1 | -5 | 10 | -1 | 15 | -1 | -4
COc1ccc(C2NC3=C(CCC3)C3(C#N)C4(N=C(N)C23C#N)OCCO4)cc1 (stereo not given) | 36 | 0 | 2 | -8 | 0 | 40 | 3 | -1
O=[N+]([O-])c1cc(C(F)(F)F)ccc1NCCCN1CCOCC1 | -29 | 3 | 0 | -13 | 4 | 26 | . | .
COc1ccccc1C(=O)NC(=O)CSc1ccc(C)c(C)c1 | -16 | 0 | -1 | -38 | -1 | 5 | . | .
SMILES | OX1R antag-1 | V1R ag counter | OXTR potentiate | CHO parental Ca | OXTR ag | OX1R antag-2 | OX1R Ca confirm | CHO Ca triplic
O=C(CSc1nc2ccccc2[nH]1)Nc1ccccc1N1CCOCC1 | 38 | 0 | -6 | -1 | 0 | 75 | 35* | -9
Cc1ccc(/C=C2\Sc3ccccc3C2=O)s1 | 30 | 0 | -10 | -22 | -2 | 13 | 34* | -1
CCOC(=O)c1c(-c2ccccc2)oc2ccc(OC(C)C(=O)O)cc12 (stereo not given) | -27 | 0 | -2 | -11 | 0 | 22 | . | .
Clc1cccc(CNc2nnnn2-c2ccccc2)c1 | 45* | 16 | -21 | 24 | 19 | 65 | 16 | 10
Cc1cc(C)n(-c2ccc(C(=O)NCC(=O)Nc3cc(Cl)ccc3Cl)cc2)n1 | -33 | 1 | -7 | -13 | 0 | 2 | . | .
O=C(Cc1ccccc1F)Nc1cc(S(=O)(=O)N2CCOCC2)ccc1N1CCCC1 | -21 | -1 | -5 | -8 | -1 | 11 | . | .
Fc1ccc(NC(=S)NCCc2ccc(Cl)cc2)cc1 | 5 | 6 | -13 | -9 | 4 | -3 | . | .
O=C(NCc1ccc2c(c1)OCO2)c1ccc(Cl)c(S(=O)(=O)NCc2ccccc2)c1 | -11 | 1 | 0 | -14 | -1 | 20 | . | .
O=C1NCC(c2ccccc2)C1C(=O)N/N=C\c1ccc(-c2ccc(Cl)c(Cl)c2)o1 (stereo not given) | 52* | 1 | -5 | 8 | 0 | 60 | 51* | 3
COc1ccc(C(=O)NNC(=S)NC(=O)c2ccco2)cc1 | 31 | 19 | -12 | 3 | 18 | 8 | 6 | 19
COc1ccc(-c2cc(C(=O)Nc3cccc(S(=O)(=O)NCc4ccco4)c3)c3ccccc3n2)cc1OC | -1 | 0 | -6 | 0 | 0 | 26 | . | .
CN(CC(=O)N1CCOCC1)S(=O)(=O)c1ccc2ccccc2c1 | -16 | 0 | 3 | 1 | 0 | 0 | . | .
COc1ccc(OC)c(-c2nn(-c3ccccc3)cc2C(=O)NCC(c2ccco2)N2CCCC2)c1 (stereo not given) | -39 | 0 | -2 | -16 | 1 | 2 | . | .
Cc1noc(C)c1COc1ccccc1C(=O)NC1CCC(C)CC1 (stereo not given) | -36 | 1 | -3 | -25 | -2 | 5 | . | .
Cc1ccc(C)c(Cn2nnc(C(=O)Nc3ccc4c(c3)OCCO4)c2N)c1 | 22 | 29* | -21 | 15 | 39* | 6 | 36* | 20
Cc1coc2cc3oc(=O)ccc3cc12 | 106* | 0 | -11 | -1 | 0 | 5 | 2 | 18
